Measurements published in ChEMBL document CHEMBL1122647 (J Med Chem, 1984).
pIC50: −log10 of the molar value. Where “and” joins values, the source holds several entries; their conditions need not be identical. Equal values may be shown once.

Key:
Mus musculus [1] = assay: In vivo antitumor activity was evaluated against L1210 leukemia implanted mice by measuring 7-day weight change after intraperitoneal administration of compound at 0.5 mg/kg; format: functional
Procedure, shortened: (§1)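 Groups of five male B6D2F1J mice were inoculated ip with 10^5 L1210 cells on day 0. Starting day 1, drug in sterile water was given ip bid on days 1-4 and 7-10, with a single double-dose injection on days 5 and 6. Percent body-weight change was recorded at day 7, along with survival range, median T/C and ILS.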

Mus musculus [2] = assay: In vivo antitumor activity was evaluated against L1210 leukemia implanted mice by measuring number of survival days after intraperitoneal administration of compound at 0.5 mg/kg; at a range of 13-16; format: functional
Procedure, shortened: (§2)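 Male B6D2F1J mice, five per group, were implanted ip with 10^5 L1210 cells on day 0. Treatment began on day 1. Drug was given ip in sterile water, twice daily on days 1-4 and 7-10, and as a single double-dose injection on days 5 and 6. Survival was recorded in days (range, and median treated/control), with % ILS derived from it. Body-weight change at 7 days was also recorded.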

Mus musculus [3] = assay: In vivo antitumor activity was evaluated against L1210 leukemia implanted mice by measuring 7-day weight change after intraperitoneal administration of compound at 1 mg/kg; format: functional; procedure, shortened: as §1
Mus musculus [4] = assay: In vivo antitumor activity was evaluated against L1210 leukemia implanted mice by measuring T/C median after intraperitoneal administration of compound at 0.5 mg/kg; T/C median=15/8; format: functional; procedure, shortened: as §2
Mus musculus [5] = assay: In vivo antitumor activity was evaluated against L1210 leukemia implanted mice by measuring number of survival days after intraperitoneal administration of compound at 2 mg/kg; at a range of 16-20; format: functional; procedure, shortened: as §2
Mus musculus [6] = assay: In vivo antitumor activity was evaluated against L1210 leukemia implanted mice by measuring percent increase in life span after intraperitoneal administration of compound at 0.5 mg/kg; format: functional; procedure, shortened: as §2
Mus musculus [7] = assay: In vivo antitumor activity was evaluated against L1210 leukemia implanted mice by measuring T/C median after intraperitoneal administration of compound at 2 mg/kg; T/C median=19/8; format: functional; procedure, shortened: as §2
[8] = target: T1, Dihydrofolate reductase (Mus musculus) (UniProt P00375)
T1 sequence (whole entry): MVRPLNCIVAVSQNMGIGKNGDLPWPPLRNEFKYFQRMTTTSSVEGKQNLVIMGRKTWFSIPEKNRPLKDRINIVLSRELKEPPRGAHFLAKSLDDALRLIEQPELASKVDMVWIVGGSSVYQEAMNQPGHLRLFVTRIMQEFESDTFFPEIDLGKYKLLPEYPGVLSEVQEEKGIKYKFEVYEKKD

Mus musculus [9] = assay: In vivo antitumor activity was evaluated against L1210 leukemia implanted mice by measuring number of survival days after intraperitoneal administration of compound at 1 mg/kg; at a range of 13-17; format: functional; procedure, shortened: as §2
Mus musculus [10] = assay: In vivo antitumor activity was evaluated against L1210 leukemia implanted mice by measuring percent increase in life span after intraperitoneal administration of compound at 1 mg/kg; format: functional; procedure, shortened: as §2
Mus musculus [11] = assay: In vivo antitumor activity was evaluated against L1210 leukemia implanted mice by measuring 7-day weight change after intraperitoneal administration of compound at 2 mg/kg; format: functional; procedure, shortened: as §1
L1210 = assay: Compound was evaluated for its cytotoxicity against the L1210 murine leukemia cell culture; format: functional; details: Mus musculus, read-out: ID50 (the source's name)
Mus musculus [12] = assay: In vivo antitumor activity was evaluated against L1210 leukemia implanted mice by measuring T/C median after intraperitoneal administration of compound at 1 mg/kg; T/C median=16/8; format: functional; procedure, shortened: as §2
Mus musculus [13] = assay: In vivo antitumor activity was evaluated against L1210 leukemia implanted mice by measuring percent increase in life span after intraperitoneal administration of compound at 2 mg/kg; format: functional; procedure, shortened: as §2
Mus musculus [14] = assay: In vivo antitumor activity was evaluated against L1210 leukemia implanted mice by measuring number of survival days after intraperitoneal administration of compound at 16 mg/kg; range 19-21; format: functional
Procedure, shortened: (§3)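 Male B6D2F1J mice, five per group, were inoculated ip with 10^5 L1210 cells on day 0. Treatment began on day 1, given ip in sterile water twice daily on days 1-4 and 7-10, with a single double-dose injection on each of days 5 and 6. Read-outs were percent body weight change over 7 days, survival range in days, treated/control median survival, and percent increase in life span.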

Mus musculus [15] = assay: In vivo antitumor activity was evaluated against L1210 leukemia implanted mice by measuring percent increase in life span after intraperitoneal administration of compound at 16 mg/kg; format: functional; details: 16 mg/kg; procedure, shortened: as §2
Mus musculus [16] = assay: In vivo antitumor activity was evaluated against L1210 leukemia implanted mice by measuring 7-day weight change after intraperitoneal administration of compound at 32 mg/kg; format: functional; procedure, shortened: as §1
Mus musculus [17] = assay: In vivo antitumor activity was evaluated against L1210 leukemia implanted mice by measuring number of survival days after intraperitoneal administration of compound at 32 mg/kg; range 21-24; format: functional; procedure, shortened: as §3
Mus musculus [18] = assay: In vivo antitumor activity was evaluated against L1210 leukemia implanted mice by measuring T/C median after intraperitoneal administration of compound at 32 mg/kg; 22/9; format: functional; procedure, shortened: as §3
Mus musculus [19] = assay: In vivo antitumor activity was evaluated against L1210 leukemia implanted mice by measuring T/C median after intraperitoneal administration of compound at 16 mg/kg; 21/9; format: functional; procedure, shortened: as §3
Mus musculus [20] = assay: In vivo antitumor activity was evaluated against L1210 leukemia implanted mice by measuring 7-day weight change after intraperitoneal administration of compound at 16 mg/kg; format: functional; procedure, shortened: as §1
Mus musculus [21] = assay: In vivo antitumor activity was evaluated against L1210 leukemia implanted mice by measuring number of survival days after intraperitoneal administration of compound at 0.5 mg/kg; at a range of 15-18; format: functional; procedure, shortened: as §2
Mus musculus [22] = assay: In vivo antitumor activity was evaluated against L1210 leukemia implanted mice by measuring 7-day weight change after intraperitoneal administration of compound at 0.75 mg/kg; format: functional; procedure, shortened: as §1
Mus musculus [23] = assay: In vivo antitumor activity was evaluated against L1210 leukemia implanted mice by measuring number of survival days after intraperitoneal administration of compound at 0.75 mg/kg; at a range of 16-21; format: functional; procedure, shortened: as §2
Mus musculus [24] = assay: In vivo antitumor activity was evaluated against L1210 leukemia implanted mice by measuring number of survival days after intraperitoneal administration of compound at 1 mg/kg; at a range of 3-22; format: functional; procedure, shortened: as §2
Mus musculus [25] = assay: In vivo antitumor activity was evaluated against L1210 leukemia implanted mice by measuring T/C median after intraperitoneal administration of compound at 0.75 mg/kg; T/C median=18/9; format: functional; procedure, shortened: as §2
Mus musculus [26] = assay: In vivo antitumor activity was evaluated against L1210 leukemia implanted mice by measuring T/C median after intraperitoneal administration of compound at 1 mg/kg; T/C median=21/9; format: functional; procedure, shortened: as §2
Mus musculus [27] = assay: In vivo antitumor activity was evaluated against L1210 leukemia implanted mice by measuring percent increase in life span after intraperitoneal administration of compound at 0.75 mg/kg; format: functional; procedure, shortened: as §2
Mus musculus [28] = assay: In vivo antitumor activity was evaluated against L1210 leukemia implanted mice by measuring T/C median after intraperitoneal administration of compound at 0.5 mg/kg; T/C median=16/9; format: functional; procedure, shortened: as §2

Nc1nc(N)c2nc(CNc3ccc(C(=O)NC(CCS(=O)(=O)O)C(=O)O)cc3)cnc2n1 (stereo unspecified)
Weight change (Mus musculus [1]): -1% | Survival days (Mus musculus [2]): 13 | Activity (Mus musculus [3]): -8% | Survival days (Mus musculus [4]): 15 | Survival days (Mus musculus [5]): 16 | Activity (Mus musculus [6]): 88% | Survival days (Mus musculus [7]): 19 | ID50 [8]: 63 nM | Survival days (Mus musculus [9]): 13 | Activity (Mus musculus [10]): 100% | Activity (Mus musculus [11]): -8% | pIC50 (L1210): 7.51 | Survival days (Mus musculus [12]): 16 | Activity (Mus musculus [13]): 138%

CN(Cc1cnc2nc(N)nc(N)c2n1)c1ccc(C(=O)NC(CCS(=O)(=O)O)C(=O)O)cc1 (stereo unspecified)
Survival days (Mus musculus [14]): 19 | Activity (Mus musculus [15]): 155% and 144% | Weight change (Mus musculus [16]): -12% | Survival days (Mus musculus [17]): 21 | Survival days (Mus musculus [18]): 22 | Survival days (Mus musculus [19]): 21 | ID50 [8]: 41 nM | pIC50 (L1210): 6.74 | Weight change (Mus musculus [20]): -9%

CN(Cc1cnc2nc(N)nc(N)c2n1)c1ccc(C(=O)N[C@@H](CCC(=O)O)C(=O)O)cc1 [METHOTREXATE]
Weight change (Mus musculus [1]): -1% | Survival days (Mus musculus [21]): 15 | Weight change (Mus musculus [22]): -5% | Survival days (Mus musculus [23]): 16 | Survival days (Mus musculus [24]): 3 | Survival days (Mus musculus [25]): 18 | Weight change (Mus musculus [3]): -8% | Activity (Mus musculus [6]): 78% | Survival days (Mus musculus [26]): 21 | Activity (Mus musculus [10]): 133% | Activity (Mus musculus [27]): 100% | pIC50 (L1210): 7.92 | Survival days (Mus musculus [28]): 16
